Measured values reported in ChEMBL document CHEMBL1649171, “Metabolism of an alkyl polyamine analog by a polyamine oxidase from the microsporidian Encephalitozoon cuniculi” (Antimicrob Agents Chemother, 2009).
Values joined by “and” are separate entries in the source; they are usually repeats but may differ in a detail not shown here. Equal values may be shown once.

Experiments:
Encephalitozoon cuniculi [1] = assay: Activity of Encephalitozoon cuniculi polyamine oxidase assessed as hydrogen peroxide release per mg protein by spectrophotometry relative to 1 mM N'-acetylspermine
Outline: (§1)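 Crude enzyme came from mature E. cuniculi spores collected from culture overlay. Spores were washed in PBS pH 6.8, given 1% SDS for 5 min, glass-bead disrupted to >80% breakage, and clarified at 2,200 × g. The 1 ml assay at 37°C held 0.1 M glycine pH 7.0, 10 U horseradish peroxidase, 5 mM ABTS and 22–220 μg protein. Substrate started the reaction. A420 was followed 15 or 30 min; initial linear rate minus no-substrate control.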

[2] = Inhibition of Encephalitozoon cuniculi polyamine oxidase assessed as hydrogen peroxide release using N'-acetylspermine substrate by spectrophotometry
Outline: (§2)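 Crude spore extract (SDS-washed spores, glass-bead disrupted, clarified at 2,200 × g) in 0.1 M glycine, pH 7.0, with horseradish peroxidase and ABTS. Runs used N1-acetylspermine at 100–2,000 μM, alone or with the analog fixed at 5, 50 or 100 μM; the analog alone was run at 1–25 μM. Reactions were started with 67 μg extract, and A420 was read for 15 min. Kinetic constants came from Hanes-Woolf plots ([S]/V vs [S]).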

Encephalitozoon cuniculi [3] = assay: Activity of Encephalitozoon cuniculi polyamine oxidase assessed as hydrogen peroxide release by spectrophotometry; outline: as §1
Encephalitozoon cuniculi [4] = assay: Activity of Encephalitozoon cuniculi polyamine oxidase assessed as hydrogen peroxide release per mg protein by spectrophotometry relative to 0.1 mM N'-acetylspermine; outline: as §1
Encephalitozoon cuniculi [5] = assay: Activity of Encephalitozoon cuniculi polyamine oxidase assessed as hydrogen peroxide release by spectrophotometry in presence of 1,15-bis{N-[O-phenyl)benzylamino}-4,12-diazapentadecane; outline: as §2
Encephalitozoon cuniculi [6] = assay: Activity of Encephalitozoon cuniculi polyamine oxidase assessed as hydrogen peroxide release per mg protein by spectrophotometry
Outline: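 Enzyme was a clarified glass-bead homogenate of SDS-washed mature spores (>80% breakage). Reactions at 37°C held 0.1 M glycine, pH 7.0, 10 U HRP, 5 mM ABTS and 22–220 μg protein, and were started with substrate (1 mM N1-acetylspermine or another, e.g. 0.1 mM). Peroxide was followed as ABTS oxidation at 420 nm (ε 3.6 × 10⁴ M⁻¹ cm⁻¹) for 15 or 30 min. Values are the initial linear rate minus a no-substrate control.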

Row | Km (Encephalitozoon cuniculi [5]) [µM] | Vmax (Encephalitozoon cuniculi [5]) [µM/min] | Activity (Encephalitozoon cuniculi [6]) | SMILES | fold change (FC) (Encephalitozoon cuniculi [1]) | Ki [2] [µM] | Km (Encephalitozoon cuniculi [3]) [µM] | Vmax (Encephalitozoon cuniculi [3]) [µM/min] | fold change (FC) (Encephalitozoon cuniculi [4])
1 |  |  |  | c1ccc(-c2ccccc2CNCCCNCCCCCCCNCCCNCc2ccccc2-c2ccccc2)cc1 | 0.31 | 40 | 2 | 7.6 | 0.8
2 | 15 | 17.5 |  | CC(=O)NCCCNCCCCNCCCN |  |  | 30 | 10 | 
3 |  |  | 1370 nmol/min and 690 nmol/min | c1ccc(CNCCCNCCCCCCCNCCCNCc2ccccc2)cc1 | 0.89 |  |  |  | 0.98
